ChEMBL document CHEMBL3856288, “Amidate Prodrugs of Deoxythreosyl Nucleoside Phosphonates as Dual Inhibitors of HIV and HBV Replication” (J Med Chem, 2016)

Experiments:
[1] = test system: Human immunodeficiency virus 1; assay: Antiviral activity against HIV1 3B infected in human MT2 cells assessed as protection against virus-induced cytopathic effect after 5 days by XTT assay; type: functional, cell-based; settings: Human immunodeficiency virus 1, 3B, MT2, 120 h
[2] = Cytotoxicity against human MT4 cells assessed as decrease in cell viability after 5 days by MTT assay; type: toxicity, cell-based
[3] = test system: Human immunodeficiency virus 1; assay: Antiviral activity against HIV1 3B infected in human MT4 cells assessed as protection against virus-induced cytopathic effect after 5 days by MTT assay; type: functional, cell-based; settings: Human immunodeficiency virus 1, 3B, MT4, 120 h
Hepatitis B virus [4] = assay: Antiviral activity against HBV ayw1 infected in human HepG2(2.2.15) cells assessed as reduction in viral replication by measuring extracellular viral DNA copy number after 6 days by real-time qPCR method; type: functional, cell-based; settings: ayw1, HepG2 2.2.15, 144 h
Outline: (§1)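 HepG2 2.2.15 cells (stable line carrying two copies of the HBV ayw1 genome) were seeded at 1.5 × 10^4 cells/well in DMEM with 2% FBS and G418. After 16−24 h, compound was added in triplicate, and medium plus compound was renewed on day 3. On day 6, supernatant was Pronase-treated and extracellular HBV DNA was quantified by TaqMan qPCR against an HBV DNA standard curve to give EC50/EC90. Cell viability was read by MTS uptake to give CC50.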

[5] = Antiviral activity against HIV2 ROD infected in human MT4 cells assessed as protection against virus-induced cytopathic effect after 5 days by MTT assay; type: functional, cell-based, Human immunodeficiency virus type 2 (ISOLATE ROD); settings: Human immunodeficiency virus 2, MT4, 120 h
[6] = Cytotoxicity against human HepG2(2.2.15) cells assessed as reduction in cell viability by MTS assay; type: toxicity, cell-based; outline: as §1
[7] = Selectivity index, ratio of CC50 for human MT4 cells to EC50 for HIV2 ROD infected in human MT4 cells; type: toxicity, cell-based; settings: read-out: Ratio CC50/EC50
[8] = Selectivity index, ratio of CC50 for human MT4 cells to EC50 for HIV1 3B infected in human MT4 cells; type: toxicity, cell-based; settings: read-out: Ratio CC50/EC50
[9] = Selectivity ratio of CC50 for human HepG2(2.2.15) cells to EC50 for reduction in HBV ayw1 extracellular DNA copy number; settings: read-out: Ratio CC50/EC50
Outline: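 HepG2 2.2.15 cells (two HBV ayw1 genome copies), 1.5 × 10^4 cells/well in DMEM with 2% FBS and G418; compound dosed in triplicate and medium renewed on day 3. On day 6, Pronase-treated supernatant HBV DNA measured by TaqMan qPCR against a standard curve, giving EC50. MTS uptake gave CC50, and the ratio was calculated from these.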

[10] = Half life in human liver S9 fraction at 100 uM by HPLC-UV method; type: ADME, subcellular
Outline: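 Incubation started by adding human liver S9 fraction (4 mg/mL) at 37 °C; aliquots at 0, 10, 20, 30, 60 min quenched in acetonitrile, centrifuged, supernatant analysed by C18 HPLC with UV at 260 nm; parent peak area versus time 0 gave percent remaining and half-life.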

[11] = Drug metabolism in acetone-d6/pH 7.6 Trizma buffer assessed as baker's yeast carboxypeptidase Y-mediated (S)-2-((((3R,5R)-5-(6-amino-9H-purin-9-yl)tetrahydrofuran-3-yloxy)methyl)oxidophosphorylamino)-4-(isopentyloxy)-4-oxobutanoate formation at 1 mg after 3 hrs by RP-HPLC/mass spectra analysis; type: ADME; settings: saccharomyces cerevisiae, pH 7.6, 3 h
[12] = Chemical stability of the compound in pH 8 phosphate buffer assessed as parent compound remaining at 2 mg after 14 hrs by 31P NMR method; type: physicochemical; settings: read-out: Stability
Outline: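 Prodrug (2 mg) in 0.2 mL acetone-d6 plus 0.3 mL pH 8 buffer (0.1 M Na2HPO4 adjusted with 0.1 M HCl); in situ 31P NMR (202 MHz) at 37 °C, spectra every 30 min over 14 h; parent remaining followed by diastereomer peak disappearance.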

[13] = Chemical stability of the compound in pH 1 phosphate buffer at 2 mg after 1 to 2 hrs by 31P NMR method; type: physicochemical
Outline: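 Prodrug (2.0 mg) dissolved in 0.2 mL acetone-d6 plus 0.3 mL pH 1 buffer (equal parts 0.2 M HCl and 0.2 M KCl); in situ 31P NMR (202 MHz) at 37 °C, spectra recorded every 30 min over 14 h, tracking loss of the diastereomer peaks.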

Hepatitis B virus [14] = assay: Antiviral activity against HBV ayw1 infected in human HepG2(2.2.15) cells assessed as reduction in viral replication by measuring intracellular viral DNA copy number after 6 days by real-time qPCR method; type: functional, cell-based; settings: ayw1, HepG2 2.2.15, 144 h
Outline: (§2)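 The protocol was the same as the primary HepG2 2.2.15 assay (triplicate dosing, medium plus compound renewed on day 3, 6-day course). At the end, total intracellular DNA was isolated from the cells and HBV DNA copy number was measured by TaqMan qPCR to give EC50/EC90. CC50 came from MTS viability, and SI was taken as CC50/EC50.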

[15] = Half life in human liver microsomes at 0.1 uM in presence of NADPH-regenerating system by HPLC MS/MS method; type: ADME
Outline: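 Pooled liver microsomes preincubated 10 min at 37 °C with NADPH-regenerating system (1 mM NADP, 5 mM G6P, 1 U/mL G6PDHase) in phosphate buffer pH 7.4, 3 mM MgCl2, 1 mM EDTA; compound added at 0.1 μM final; samples at 0, 15, 30, 45, 60 min quenched in acetonitrile/methanol, analysed by HPLC MS/MS.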

[16] = Selectivity ratio of CC50 for human HepG2(2.2.15) cells to EC50 for reduction in HBV ayw1 intracellular DNA copy number; type: ADME, cell-based; settings: read-out: Ratio CC50/EC50; outline: as §2

Compound	EC50 (Hepatitis B virus [4]) [µM]	EC90 (Hepatitis B virus [4]) [µM]	EC50 [1] [µM]	CC50 at 120 h [2] [µM]	EC50 [3] [µM]	EC50 [5] [µM]	CC50 [6] [µM]	selectivity ratio [7]	selectivity ratio [8]	selectivity ratio [9]	half-life at 100 µM [10] [min]	Drug metabolism [11]	remaining at 14 h [12] [%]	Stability [13]	EC50 (Hepatitis B virus [14]) [µM]	EC90 (Hepatitis B virus [14]) [µM]	half-life at 0.1 µM [15] [min]	selectivity ratio [16]
C[C@H](Cn1cnc2c(N)ncnc21)OCP(=O)(O)O [TENOFOVIR ANHYDROUS]			5															
CC(C)CCOC(=O)C[C@H](NP(=O)(CO[C@H]1CO[C@@H](n2cnc3c(N)ncnc32)C1)Oc1ccccc1)C(=O)OCCC(C)C (some centres not stated)	0.01	0.98		16.9	0.0216	0.0036	35.2	4810	792	> 1250	12.1	Metabolite_Detected	43	Unstable	< 0.01	0.36	8	8810
CC(C)OC(=O)[C@H](C)NP(=O)(CO[C@H]1CO[C@@H](n2cnc3c(=O)[nH]c(N)nc32)C1)Oc1ccccc1 (some centres not stated)	> 100	> 100		≥ 112	> 112	> 112	> 100											
Cc1cn([C@H]2C[C@@H](OCP(=O)(N[C@@H](C)C(=O)OC(C)C)Oc3ccccc3)CO2)c(=O)[nH]c1=O (some centres not stated)	0.26	> 10		127	0.565	0.424	> 100	295	223	> 38								

The next lines start with results.

EC50 (Hepatitis B virus [4]) [µM]	EC90 (Hepatitis B virus [4]) [µM]	Compound	EC50 [1] [µM]	CC50 at 120 h [2] [µM]	EC50 [3] [µM]	EC50 [5] [µM]	CC50 [6] [µM]	selectivity ratio [7]	selectivity ratio [8]	selectivity ratio [9]	half-life at 100 µM [10] [min]	Drug metabolism [11]	remaining at 14 h [12] [%]	Stability [13]	EC50 (Hepatitis B virus [14]) [µM]	EC90 (Hepatitis B virus [14]) [µM]	half-life at 0.1 µM [15] [min]	selectivity ratio [16]
> 100	> 100	CC(C)OC(=O)[C@H](C)NP(=O)(CO[C@H]1CO[C@@H](n2cnc3c(=O)[nH]c(N)nc32)C1)N[C@@H](C)C(=O)OC(C)C		≥ 97.6	> 97.6	> 97.6	> 100											
0.5		Nc1ncnc2c1ncn2[C@H]1C[C@@H](OCP(=O)(O)O)CO1		≥ 315	4.69	5.23	> 100	≥ 60	≥ 67	> 200								
0.01	> 2	Nc1ccn([C@@H]2CS[C@H](CO)O2)c(=O)n1 [LAMIVUDINE]		> 87.2			> 2	> 10	> 39	> 200					< 0.01	> 2		> 254
> 100	> 100	CC(C)OC(=O)[C@H](C)NP(=O)(CO[C@H]1CO[C@@H](n2ccc(N)nc2=O)C1)N[C@@H](C)C(=O)OC(C)C		≥ 193	> 193	> 193	> 100											
> 100		CCCOC(=O)[C@H](Cc1ccccc1)NP(=O)(CO[C@H]1CO[C@@H](n2cnc3c(=O)[nH]c(N)nc32)C1)N[C@@H](Cc1ccccc1)C(=O)OCCC		> 62	> 62	> 62	> 100											
0.28	> 10	CCCOC(=O)[C@H](Cc1ccccc1)NP(=O)(CO[C@H]1CO[C@@H](n2cc(C)c(=O)[nH]c2=O)C1)N[C@@H](Cc1ccccc1)C(=O)OCCC		56.6	0.0292	0.0204	> 10	2780	1970	> 36								
